IC50, inhibition and Activity data for nine molecules are collected here from ChEMBL document CHEMBL4325832, “Novel Benzazole Derivatives Endowed with Potent Antiheparanase Activity” (J Med Chem, 2018).

Structures are written as SMILES. pIC50: −log10 of the molar value. Activity calls are given as the source filed them. The rule behind the calls is not given here.

One experiment concerns the target T1, Heparanase (Homo sapiens, UniProt Q9Y251).
T1 sequence (Q9Y251 whole entry): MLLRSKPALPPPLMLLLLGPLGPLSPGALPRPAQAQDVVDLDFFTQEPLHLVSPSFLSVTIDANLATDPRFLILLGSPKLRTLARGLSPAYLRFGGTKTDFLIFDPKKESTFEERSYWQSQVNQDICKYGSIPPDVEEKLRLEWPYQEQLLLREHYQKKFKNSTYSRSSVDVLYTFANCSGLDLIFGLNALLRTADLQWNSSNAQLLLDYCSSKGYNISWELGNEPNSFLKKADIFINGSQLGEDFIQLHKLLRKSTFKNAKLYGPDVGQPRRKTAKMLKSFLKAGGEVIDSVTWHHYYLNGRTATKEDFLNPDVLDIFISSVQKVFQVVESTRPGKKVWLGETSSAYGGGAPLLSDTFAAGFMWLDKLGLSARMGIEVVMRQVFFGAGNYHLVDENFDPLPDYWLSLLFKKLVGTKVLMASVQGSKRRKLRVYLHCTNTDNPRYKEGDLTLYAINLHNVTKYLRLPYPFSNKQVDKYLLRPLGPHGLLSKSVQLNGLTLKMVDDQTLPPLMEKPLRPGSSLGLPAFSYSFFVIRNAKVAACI
Nature of the experiment: Inhibition of recombinant HPSE GS3 (unknown origin) using fondaparinux as substrate incubated for 3 hrs in absence of light by WST1 based colorimetry.

Experiment [1] concerns HT-1080. As to the kind of experiment: Antiproliferative activity against human HT1080 cells after 3 days by SRB assay. The note with it: for IC50: ht-1080; for pIC50: Homo sapiens, HT-1080, 72 h.
Experiment [2] relates to U2OS. Nature of the experiment: Antiproliferative activity against human U2OS cells after 3 days by SRB assay. The note with it: for IC50: u2os; for pIC50: Homo sapiens, U2OS, 72 h.
Experiment [3] has as its system U-87 MG. Nature of the experiment: Antiproliferative activity against human U87MG cells after 3 days by SRB assay. Conditions: for IC50: u-87mg atcc; for pIC50: Homo sapiens, U-87 MG, 72 h.
Experiment [4] deals with U-87 MG. Nature of the experiment: Inhibition of cell invasion in human U87MG cells at 10 uM after 24 hrs by SRB staining based matrigel invasion chamber assay relative to control. In kind it is functional, U-87MG ATCC. In short, it runs like this: (§1)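 HT1080, U87MG and U2OS cells pretreated with compound in complete medium for 24 h, harvested, resuspended in serum-free medium and seeded at 2.5 × 10^4 cells/filter into Growth Factor Reduced Matrigel-coated Transwell upper chambers. Same concentration in both upper and lower chambers. After 24 h, invaded cells SRB-stained and counted under microscope at 40X-100X. Student's 2-tailed t test, P<0.05.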

The test system of experiment [5] is U2OS. The note with it: Homo sapiens, 10 uM.
For experiment [6], the system named is HT-1080. Nature of the experiment: Inhibition of cell invasion in human HT1080 cells at 10 uM after 24 hrs by SRB staining based matrigel invasion chamber assay relative to control. In kind it is functional. In short, it runs like this:
as §1

In experiment [7] the test system is U2OS. As to the kind of experiment: Inhibition of cell invasion in human U2OS cells at 10 uM after 24 hrs by SRB staining based matrigel invasion chamber assay relative to control. Conditions: read-out: INH.
For experiment [8], the system named is HT-1080. Nature of the experiment: Downregulation of HPSE1 mRNA expression in human HT1080 cells at 1 uM after 24 hrs by qPCR analysis. In kind it is functional, cell-based. In short, it runs like this:
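HT1080 cells treated 24 h with compound at 1 μM. Total RNA extracted and reverse-transcribed. HPSE-1 mRNA quantified by real-time qPCR using the ΔΔCt method, […]. Expressed as percent of untreated cells.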

The species named for experiment [9] is Homo sapiens. Nature of the experiment: Anti-invasive activity against human CME1 cells after 24 hrs by SRB staining based matrigel invasion chamber assay. In kind it is functional, cell-based. The gist of the method: (§2)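 CME-1 or A204 cells pretreated with drug in complete medium for 24 h, then resuspended in serum-free medium and placed in upper chamber of Growth Factor Reduced Matrigel-coated Transwells (1.2 × 10^5 CME-1 or 1.8 × 10^5 A204 cells/filter). Same drug concentration in both upper and lower chambers, 24 h. Invaded cells SRB-stained and counted microscopically. DMSO final 0.5% (CME-1) or 0.25% (A204).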

For experiment [10], the system named is A204. As to the kind of experiment: Anti-invasive activity against human A204 cells after 24 hrs by SRB staining based matrigel invasion chamber assay. The format is functional, cell-based. The gist of the method: as §2
The species entered for experiment [11] is Homo sapiens. Conditions: 1.5 uM.
A short description of experiment [12]: Antiproliferative activity against human CME1 cells after 72 hrs by cell counting analysis.
The subject of experiment [13] is HT-1080. Nature of the experiment: Inhibition of cell invasion in human HT1080 cells at 1 uM after 24 hrs by SRB staining based matrigel invasion chamber assay relative to control. In kind it is functional. Conditions: HT-1080, 24 h. The gist of the method:
as §1

The test system of experiment [14] is A204. As to the kind of experiment: Antiproliferative activity against human A204 cells after 72 hrs by cell counting analysis. The note with it: A204, 72 h.
The subject of experiment [15] is U2OS. Nature of the experiment: Inhibition of cell invasion in human U2OS cells at 1 uM after 24 hrs by SRB staining based matrigel invasion chamber assay relative to control. In kind it is functional. In short, it runs like this: as §1
Experiment [16] is described as follows: Antiproliferative activity against human CME1 cells assessed as inhibition of cell proliferation at 3.1 uM after 24 hrs by cell counting analysis relative to control. The format is functional. More on the design: scale not given: the % may be the effect or the level left. In short, it runs like this: (§3)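 CME-1 or A204 cells in RPMI plus 10% FBS, exposed to drug in DMSO or solvent alone for 24 h. Proliferation assessed by cell counting and expressed as percent inhibition versus control. DMSO final 0.5% (CME-1) or 0.25% (A204).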

Experiment [17] has as its system U-87 MG. As to the kind of experiment: Inhibition of cell invasion in human U87MG cells at 1 uM after 24 hrs by SRB staining based matrigel invasion chamber assay relative to control. The format is functional, U-87MG ATCC. In short, it runs like this:
as §1

Experiment [18] deals with A204. The note with it: Homo sapiens, 1.5 uM.
For experiment [19], the system named is A204. As to the kind of experiment: Antiproliferative activity against human A204 cells assessed as inhibition of cell proliferation at 3.1 uM after 24 hrs by cell counting analysis relative to control. The format is functional. More on the design: scale not given: the % may be the effect or the level left. In short, it runs like this:
as §3

Turning to `COc1ccc(C(=O)Nc2ccc(CNc3ccc(-c4nc5cc(CC(=O)O)ccc5[nH]4)cc3)cc2)cc1Br`, the pIC50 at Heparanase is less than 5.00.
Regarding `COc1ccc(C(=O)Nc2ccc(CNc3ccc(-c4nc5cc(CC(=O)NCB(O)O)ccc5o4)cc3F)cc2)cc1Br`, on Heparanase, the pIC50 is less than 5.00.
Take `COc1ccc(C(=O)Nc2ccc(CNc3ccc(-c4nc5cc(CC(=O)O)ccc5o4)cc3)cc2)cc1Br`: on Heparanase, the pIC50 was less than 5.00.
On to `COc1ccc(C(=O)Nc2ccc(CNc3ccc(-c4nc5cc(CC(=O)NCC(=O)O)ccc5o4)cc3F)cc2)cc1Br`, for which the IC50 result with HT-1080 [1], in the experiment with U2OS [2] and with U-87 MG [3] was “Not Active” each time.
For the molecule `COc1ccc(C(=O)Nc2ccc(CNc3ccc(-c4nc5cc(CC(=O)N[C@@H](CCC(=O)O)C(=O)O)ccc5o4)cc3F)cc2)cc1Br`, the IC50 result with HT-1080 [1], with U2OS [2] and in the experiment with U-87 MG [3] was “Not Active” each time. Further, the inhibition at 10 µM in the experiment with U-87 MG [4] fell in the range of 50 to 90%; in the experiment with HT-1080 [6] (HT-1080, 24 h), 50 to 90%. Further, the inhibition entry in the experiment on U2OS [5] is “inactive”.
As for `COc1ccc(C(=O)Nc2ccc(CNc3ccc(-c4nc5cc(CC(=O)N[C@@H](CCCCN)C(=O)O)ccc5o4)cc3F)cc2)cc1Br`, the pIC50 on Heparanase was less than 5.00.
For the molecule `COc1ccc(C(=O)Nc2ccc(CNc3ccc(-c4nc5cc(CC(=O)NCC(=O)O)ccc5[nH]4)cc3F)cc2)cc1Br`, the pIC50 at Heparanase was 6.19. Besides, the IC50 entry with HT-1080 [1], in the experiment with U2OS [2] and with U-87 MG [3] was “Not Active” each time. In addition, the inhibition at 10 µM with U2OS [7] was less than 50%. The inhibition result in the experiment on U-87 MG [4] (U-87MG ATCC) and in the experiment with HT-1080 [6] was “inactive” each time.
On to `COc1ccc(C(=O)Nc2ccc(CNc3ccc(-c4nc5ccccc5[nH]4)cc3F)cc2)cc1Br`, for which the outcome in the experiment with HT-1080 [8] was Active. Further, the pIC50 was 5.06 with HT-1080 [1]; 5.77 in the experiment with U2OS [2]; 5.41 in experiment [12]; 5.55 in the experiment with U-87 MG [3]; 5.47 in the experiment with A204 [14]. In addition, the Activity entry was “Dose-dependent effect” in the experiment filed under Homo sapiens [9], “Dose-dependent effect” with A204 [10], 15% in experiment [16] and 5% in the experiment on A204 [19]. Besides, the inhibition entry in the experiment filed under Homo sapiens [11] and in the experiment with A204 [18] was “inactive” in each case. Moreover, the inhibition at 1 µM in the experiment on HT-1080 [13], in the experiment with U2OS [15] and in the experiment with U-87 MG [17] was 50 to 90% in each case.
Regarding `COc1ccc(C(=O)Nc2ccc(CNc3ccc(-c4nc5ccccc5[nH]4)cc3)cc2)cc1Br`, the result with HT-1080 [8] was inactive. The pIC50 with HT-1080 [1] was 5.51; in the experiment with U2OS [2], 5.68; in the experiment with U-87 MG [3], 5.57. Also, the inhibition at 1 µM in the experiment with HT-1080 [13], in the experiment with U2OS [15] and in the experiment on U-87 MG [17] was 50 to 90% each time.
